Laboratory results as given in article PMC6301001 (Cancer chemotherapy and pharmacology, 2015).
Where “and” joins values, the source holds several entries; their conditions need not be identical. Equal entries are not always repeated. Entries after “also recorded” stand apart in the source; their conditions may differ. Where two headings read alike, the source gives them in different places.

Assays:
[1] = assay type: in vivo, rhesus monkeys (Macaca mulatta); conditions: single oral dose 7 mg/kg; for Cl: plasma clearance
Method in brief: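 Single 7 mg/kg oral dose by nasogastric tube under ketamine sedation to three adult male rhesus monkeys (10.5–14.7 kg) fitted with central venous ports. Blood sampled at 0–10, 24 and 48 h, then on days 0–64; plasma held at –80 °C. Total drug by HPLC/MS/MS after acetonitrile precipitation with miltefosine internal standard; standards 0.001–10 µg/ml; LLOQ 1 ng/ml. Non-compartmental: observed Cmax/Tmax, trapezoidal AUC0–inf, t1/2 = 0.693/k, Cl = dose/AUC0–inf.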

[2] = test system: human tumor cell lines; conditions: wide variety of human tumor cell lines; reported range; cited from earlier work
[3] = test system: U251 xenografts injected into the hind limb; conditions: cited from earlier work
[4] = test system: glioma cell lines; conditions: cited from earlier work
[5] = adult patients with solid tumors, cited from earlier work
[6] = cited from earlier work
[7] = assay type: in vivo, rhesus monkeys (Macaca mulatta)
Method in brief: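 Three adult male rhesus monkeys with an implanted fourth-ventricular CSF catheter/reservoir, sedated with ketamine (10 mg/kg IM), then given a single 7 mg/kg oral dose by nasogastric tube. CSF (0.3 ml) sampled at 0–10, 24 and 48 h, then in a repeat study on days 0–64. Total drug by HPLC/MS/MS (LLOQ 0.1 ng/ml). Non-compartmental analysis: observed Cmax; trapezoidal AUC0–inf; t1/2 = 0.693/terminal rate constant; penetration = CSF/plasma AUC0–inf.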

[8] = test system: mouse model of DIPG in which the PI3Kinase/Akt pathway is activated; conditions: genetically engineered mouse model of DIPG; cited from earlier work
[9] = CSF, individual NHP, single oral dose 7 mg/kg, 7 mg/kg

Structure (SMILES): CCCCCCCCCCCCCCCCCCOP(=O)([O-])OC1CC[N+](C)(C)CC1 [Perifosine]
- Cl ([1]; individual NHP, 7 mg/kg): 77.6 mL/h and 36.5 mL/h and 63.3 mL/h
- Cl ([1]; mean (range) of 3 NHP): 59.1 mL/h
- T 1/2 ([1]; plasma terminal half-life, individual NHP, 7 mg/kg): 193 h and 170 h
- AUC ([1]; plasma, individual NHP, T = 0 to infinity, 7 mg/kg): 2139 µg·h/mL and 1137 µg·h/mL
- Cmax ([1]; plasma, individual NHP, sampling to 64 days, 7 mg/kg): 8800 ng/mL and 5300 ng/mL
- time plasma concentrations remained >1 µM ([1]; plasma): > 28 days
- IC.50 [2]: .09 to 9.2 µg/mL
- activity in vivo in mice bearing U251 xenografts [3]: demonstrated activity
- activity in vitro against glioma cell lines [4]: demonstrated activity
- terminal half-life in humans ([5]; 50–350 mg/day orally for 3 weeks): 105 h
- plasma half-lives ([5]; oral dose): 80 to 116 h
- time of peak plasma concentrations ([5]; oral dose): 8 to 24 h
- tolerability in early phase clinical trials [6]: relatively well tolerated
- single-agent responses in patients ([6]; renal cell carcinoma, sarcoma and Waldenstroms macroglobulinemia, Phase I and Phase II): single-agent objective responses have been reported
- t 1/2 ([7]; CSF terminal half-life, individual NHP, single oral dose 7 mg/kg, 7 mg/kg): 146 h and 277 h and 350 h
- Cmax [7, 9]: 1.85 ng/mL and 4.39 ng/mL and 4.57 ng/mL
- Tmax [7, 9]: 63.6 h and 235.3 h and 235.4 h
- AUC ([7]; CSF, individual NHP, single oral dose 7 mg/kg, T = 0 to infinity, 7 mg/kg): 1.031 µg·h/mL and 3.44 µg·h/mL and 2.89 µg·h/mL
- maximum measured CSF concentration ([7]; CSF, mean of 3 NHP, single oral dose 7 mg/kg, molar equivalent): 7.8 nM
- CSF AUC ([7]; CSF, median (range) of 3 NHP, single oral dose 7 mg/kg): 6358 (2266–7568) nM/h
- Cmax in the CSF in initial experiments ([7]; CSF, oral 7.0 mg/kg, collection up to 48 h, 7 mg/kg): had not been reached by 48 h; also recorded: has not been reached by 48 h
- time to maximum CSF concentration ([7]; CSF, single oral dose 7 mg/kg, 7 mg/kg): > 7 days and 7 days
- Kp ([7]; male, rhesus monkey, CSF, po, 7 mg/kg): 0.0016
- AUCCSF:AUCPl (ratio of CSF to plasma exposure) ([7]; mean of 3 NHP, single oral dose 7 mg/kg): .0016
- time levels were measurable in both plasma and CSF ([7]; plasma and CSF, after a single oral dose): > 2 months
- CSF concentrations relative to plasma concentrations (fold less) ([7]; single oral dose 7 mg/kg): 1000 fold
- activity in mouse model of pontine glioma [8]: absent activity; also recorded: lacked activity; also recorded: no activity was observed
